# Calls of active or inactive are those of the source. The calls are words filed in the database; no cut-off is given here.
# What was measured:
# [1] = test system: Rattus norvegicus; experiment: Anxiolytic activity in ip dosed Wistar rat assessed as number of punished licks for 5 mins by conflict drinking test; type: functional; details: read-out: MED
# Summary of the method: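 Modified Vogel test in male Wistar rats, 160–180 g, water-deprived 48 h and fasted 24 h. Dosed ip 30 min before test. After a 30 s free-drinking period, 600 µA, 0.6 s shocks came through the spout every 20 licks over 5 min. Punished licks counted; minimal effective dose reported.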
# [2] = molecular target: T1, 5-hydroxytryptamine receptor 1A (Rattus norvegicus) (UniProt P19327); experiment: Displacement of [3H]8-OH-DPAT from 5HT1A receptor in rat frontal cortex membrane at 10 nM; type: cell membranes
# T1 sequence (whole entry): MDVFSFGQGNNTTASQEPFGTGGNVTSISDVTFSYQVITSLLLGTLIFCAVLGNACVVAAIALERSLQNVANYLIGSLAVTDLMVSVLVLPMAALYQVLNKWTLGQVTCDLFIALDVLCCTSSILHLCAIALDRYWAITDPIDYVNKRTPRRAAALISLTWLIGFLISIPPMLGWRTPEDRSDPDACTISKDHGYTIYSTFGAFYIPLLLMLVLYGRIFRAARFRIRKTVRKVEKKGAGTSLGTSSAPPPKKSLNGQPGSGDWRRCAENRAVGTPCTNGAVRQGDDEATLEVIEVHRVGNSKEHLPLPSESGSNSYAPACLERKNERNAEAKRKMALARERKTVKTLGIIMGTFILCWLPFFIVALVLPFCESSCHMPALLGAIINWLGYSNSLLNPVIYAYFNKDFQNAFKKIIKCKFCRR
# Summary of the method: (§1)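 Rat tissue homogenized in 50 mM Tris-HCl pH 7.7, washed by repeated 40000g spins with a 10 min 37 °C incubation. Buffer: Tris-HCl, 6.66 mM CaCl2, 16.66 µM pargyline, 0.166% ascorbate. Labelled with 1.5 nM [3H]8-OH-DPAT, 45 min at 25 °C; nonspecific with 10 µM 5-HT. GF/B filtration, then scintillation counting; percent inhibition.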
# [3] = molecular target: T1, 5-hydroxytryptamine receptor 1A (Rattus norvegicus); experiment: Displacement of [3H]8-OH-DPAT from 5HT1A receptor in rat frontal cortex membrane at 0.1 uM; type: cell membranes; summary of the method: as §1
# [4] = molecular target: T2, 5-hydroxytryptamine receptor 7 (Homo sapiens, UniProt P34969); experiment: Displacement of [3H]LSD from human recombinant 5HT7 receptor expressed in CHO cells; type: cell-based
# T2 sequence (P34969 whole entry): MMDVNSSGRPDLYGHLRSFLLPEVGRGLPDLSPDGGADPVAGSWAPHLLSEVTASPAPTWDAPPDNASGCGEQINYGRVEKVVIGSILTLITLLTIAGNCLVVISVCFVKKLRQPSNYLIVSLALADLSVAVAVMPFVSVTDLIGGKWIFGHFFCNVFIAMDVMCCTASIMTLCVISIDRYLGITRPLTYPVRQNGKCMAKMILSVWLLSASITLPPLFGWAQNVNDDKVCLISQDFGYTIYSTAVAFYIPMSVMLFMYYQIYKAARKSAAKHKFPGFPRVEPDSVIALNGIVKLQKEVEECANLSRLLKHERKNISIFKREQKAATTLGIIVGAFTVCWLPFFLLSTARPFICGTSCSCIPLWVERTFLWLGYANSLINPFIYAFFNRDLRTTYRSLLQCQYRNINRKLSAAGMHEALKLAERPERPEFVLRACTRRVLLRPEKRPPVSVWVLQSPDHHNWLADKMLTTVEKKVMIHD
# Summary of the method: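 Cloned human 5-HT7 receptor from CHO cells, labelled with [3H]LSD; nonspecific binding with 25 µM clozapine. Stopped by filtration on PEI-soaked GF/C filters, then scintillation counting. Ki from two displacement curves of nine concentrations each, run in triplicate.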
# [5] = species on record: Rattus norvegicus; experiment: Metabolic stability in rat; type: ADME, organism-based; details: in vitro
# [6] = molecular target: T2, 5-hydroxytryptamine receptor 7; experiment: Antagonist activity at human 5HT7A receptor expressed in CHO cells assessed as inhibition of […]-induced cAMP elevation at 10 nM administered before […] challenge; type: functional, cell-based; parameters: scale not given: the % may be the effect or the level left
# Summary of the method: (§2)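 CHO cells stably expressing human 5-HT7A, cultured in F12:DMEM with 5% FCS, seeded 24 h ahead. Compounds from 1 mM DMSO stock (final DMSO 0.1%) preincubated 10 min, then 20 min with 10 nM 5-CT at 37 °C. Cells lysed, cAMP by EIA, normalized to BCA protein. The 5-CT-induced level is taken as 100%; six independent experiments.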
# [7] = test system: Mus musculus; experiment: Anxiolytic activity in ip dosed NMRI mouse assessed as behavioral activity for 5 mins by light dark assay; type: functional; details: read-out: MED
# Summary of the method: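 Male NMRI mice, 25–33 g, kept in a dark room and dosed ip 30 min before test, then placed in the centre of the lit area. Over 5 min, time in each area, transitions, and horizontal and vertical activity were recorded. Minimal effective dose by one-way ANOVA with Duncan's test.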
# [8] = molecular target: T2, 5-hydroxytryptamine receptor 7; experiment: Antagonist activity at human 5HT7A receptor expressed in CHO cells assessed as inhibition of […]-induced cAMP elevation at 1 uM; type: functional, cell-based; parameters: scale not given: the % may be the effect or the level left; summary of the method: as §2
SMILES,minimal effective dose [1] [mg/kg],Activity [2] [%],Activity [3] [%],Ki ([4]; read-out: Ki) [nM],Stability [5] [%],Activity [6],minimal effective dose [7] [mg/kg],Activity [8] [%],Ki ([4]; read-out: Log Ki (converted)) [nM]
CCC1(CCCCN2CCN(c3ccccc3)CC2)C(=O)N(C)c2ccccc21 (centres undefined),20,12,42,33.4,–,–,–,–,–
CCC1(CCCCN2CCN(c3ccc(OC)cc3)CC2)C(=O)Nc2ccccc21 (centres undefined),> 20,3,24,25.4,–,–,–,–,–
O=C1Nc2ccc(F)cc2C1CCCCN1CCN(c2ccc(F)cc2)CC1 (centres undefined),> 10,–,6,3.4,40,–,–,–,–
CCC1(CCCCN2CCN(c3cccc(Cl)c3)CC2)C(=O)Nc2ccccc21 (centres undefined),> 20,11,42,0.41,4,40%,> 10,> 95,–
CCC1(CCCCN2CC=C(c3ccc(F)cc3)CC2)C(=O)Nc2ccccc21 (centres undefined),20,–,19,1.19,–,–,–,> 95,–
CC(C)CC1(CCCCN2CCN(c3cccc(Cl)c3)CC2)C(=O)Nc2ccccc21 (centres undefined),10,–,12,1.8,–,inactive,> 10,> 95,–
CCC1(CCCCN2CCN(c3ccccc3OC)CC2)C(=O)Nc2ccccc21 (centres undefined),10,28,79,5.38,–,–,–,–,–
CCC1(CCCCN2CCN(c3ccc(F)c(Cl)c3)CC2)C(=O)Nc2ccccc21 (centres undefined),> 20,0,14,0.6,–,–,–,–,–
CCC1(CCCCN2CCN(c3ccc(C)c(Cl)c3)CC2)C(=O)Nc2ccccc21 (centres undefined),> 20,0,11,0.66,–,40%,–,> 95,–
COc1ccccc1N1CCN(CCCCC23CCCc4cccc(c42)NC3=O)CC1 (centres undefined),–,–,–,–,–,–,–,–,2.14
CCC1(CCCCCN2CCN(c3cccc(Cl)c3)CC2)C(=O)Nc2ccccc21 (centres undefined),> 10,12,43,1.45,–,20%,> 10,> 95,–
CCC1(CCCCN2CCN(c3cccc(Cl)c3)CC2)C(=O)Nc2ccc(Cl)cc21 (centres undefined),> 20,–,18,8.27,–,–,–,–,–
CCC1(CCCCN2CCN(c3cccc(Cl)c3)CC2)C(=O)Nc2c(Cl)cc(F)cc21 (centres undefined),> 20,–,31,4.75,–,–,> 10,–,–
CCC1(CCCCN2CCN(c3ccc(Cl)cc3)CC2)C(=O)Nc2ccccc21 (centres undefined),10,2,11,0.38,9,–,> 10,–,–
CC1CCN(CC[C@H]2CCCN2S(=O)(=O)c2cccc(O)c2)CC1,–,–,–,–,–,80%,–,> 95,–
CCC1(CCCCN2CCN(c3cccc(Cl)c3)CC2)C(=O)Nc2cc(F)ccc21 (centres undefined),> 20,11,37,0.67,–,–,–,–,–
CCC1(CCCCN2CCN(c3ccc(Cl)cc3)CC2)C(=O)Nc2cc(F)c(Cl)cc21 (centres undefined),–,–,0,6.99,–,–,–,–,–
CCC1(CCCCN2CCN(c3ccccc3Cl)CC2)C(=O)Nc2ccccc21 (centres undefined),> 20,9,51,5.11,–,–,–,–,–
CCC1(CCCCN2CCN(c3ccc(Cl)cc3)CC2)C(=O)Nc2ccc(F)cc21 (centres undefined),> 20,–,9,2.81,–,–,> 10,–,–
CCC1(CCCCN2CCN(c3ccc(F)cc3)CC2)C(=O)Nc2ccc(F)cc21 (centres undefined),> 20,–,7,1.5,–,–,–,–,–

SMILES,minimal effective dose [1] [mg/kg],Activity [2] [%],Activity [3] [%],Ki ([4]; read-out: Ki) [nM],Stability [5] [%],Activity [6],minimal effective dose [7] [mg/kg],Activity [8] [%],Ki ([4]; read-out: Log Ki (converted)) [nM]
CCC1(CCCCN2CCN(c3ccc(Cl)cc3)CC2)C(=O)Nc2c(Cl)cc(Cl)cc21 (centres undefined),< 5,–,5,10.1,76,–,< 1,–,–
CCC1(CCCN2CCN(c3cccc(Cl)c3)CC2)C(=O)Nc2ccccc21 (centres undefined),> 20,57,91,21,–,–,3,–,–
CCC1(CCCCN2CCC(c3ccc(F)cc3)CC2)C(=O)Nc2ccccc21 (centres undefined),20,–,11,5.3,–,–,> 10,–,–
CCC1(CCCCN2CCN(c3ccc(F)cc3)CC2)C(=O)Nc2ccccc21 (centres undefined),10,12,10,0.43,–,–,< 1,–,–
CCC1(CCCCN2CCC(C)CC2)C(=O)Nc2ccccc21 (centres undefined),–,–,0,–,–,–,–,> 95,–
CCC1(CCCCN2CCN(c3ccc(Cl)cc3)CC2)C(=O)Nc2c(Cl)cc(F)cc21 (centres undefined),> 20,–,0,5.97,–,–,–,–,–
CCC1(CCCCN2CCN(c3ccccc3OC)CC2)C(=O)N(Cc2ccccc2)c2ccccc21 (centres undefined),> 20,32,86,6.57,–,–,–,–,–
CCC1(CCCCN2CCN(c3ccc(Cl)c(Cl)c3)CC2)C(=O)Nc2ccccc21 (centres undefined),> 20,0,11,0.63,–,–,–,–,–
CCC1(CCCCN2CC=C(c3ccc(Cl)cc3)CC2)C(=O)Nc2ccccc21 (centres undefined),> 20,–,10,1.02,–,inactive,–,> 95,–
CCC1(CCCCN2CCc3ccccc3C2)C(=O)Nc2ccccc21 (centres undefined),> 20,–,52,7.65,–,–,–,> 95,–
CCC1(CCCCN2CCN(c3cccc(Cl)c3)CC2)C(=O)Nc2ccc(F)cc21 (centres undefined),< 5,–,24,2.11,–,–,> 10,–,–
CCC1(CCCCN2CCN(c3cccc(Cl)c3)CC2)C(=O)Nc2c(Cl)cc(Cl)cc21 (centres undefined),> 20,–,7,9.46,–,–,–,–,–
CCC1(CCCCN2CCN(c3cccc(Cl)c3)CC2)C(=O)Nc2cc(F)c(Cl)cc21 (centres undefined),20,–,16,9.07,–,–,–,–,–
CCC1(CCCCCN2CCN(c3ccc(Cl)cc3)CC2)C(=O)Nc2ccccc21 (centres undefined),> 20,0,11,1.24,–,–,–,–,–
CCC1(CCCCN2CCc3sccc3C2)C(=O)Nc2ccccc21 (centres undefined),> 20,–,29,4.31,–,–,> 10,–,–
CCC1(CCCCN2CCN(c3ccccc3)CC2)C(=O)Nc2ccccc21 (centres undefined),10,6,26,2.07,–,–,–,–,–
CCC1(CCCCN2CCN(c3ccc(Cl)cc3)CC2)C(=O)Nc2ccc(Cl)cc21 (centres undefined),> 20,–,0,3.72,–,–,–,–,–
O=C1Nc2ccccc2C1CCCCN1CCN(c2cccc(Cl)c2)CC1 (centres undefined),< 5,9,40,0.49,–,80%,> 10,> 95,–
O=C1Nc2ccc(F)cc2C1CCCCN1CCN(c2cccc(Cl)c2)CC1 (centres undefined),> 20,–,43,1.96,–,–,–,–,–
CCC1(CCCCN2CCN(c3cccc(OC)c3)CC2)C(=O)Nc2ccccc21 (centres undefined),> 20,6,33,2.55,–,–,–,–,–
